# Results as given in the EternaBench riboswitch data.
# System: MS2 coat protein
# Assay: apparent Kd, MS2 coat protein; higher = weaker binding; RNA-MaP array; FMN 200 µM where present
# Summary of the method: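 Green signal from SNAP-549-labelled MS2 coat protein was normalised to red-channel RNA signal and to the median Fmax of control clusters. The protein was titrated from 0.7 or 1.5 nM, doubling to 3 µM, without and then with constant ligand, over designs transcribed by stalled E. coli RNA polymerase on Illumina sequencing-chip clusters, in 100 mM Tris-HCl pH 7.5, 80 mM KCl, 4 mM MgCl2, BSA, DTT, yeast tRNA and Tween-20. The apparent Kd is the median of filtered per-cluster binding-curve fits.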
# [1] = designed as: OFF switch for flavin mononucleotide, no ligand
# [2] = ligand present: flavin mononucleotide, designed as: OFF switch for flavin mononucleotide
# [3] = designed as: ON switch for flavin mononucleotide, no ligand
# [4] = ligand present: flavin mononucleotide, designed as: ON switch for flavin mononucleotide
Sequence,apparent Kd [1] [nM],apparent Kd [2] [nM],apparent Kd [3] [nM],apparent Kd [4] [nM]
AAUGGCGCGAUAGCGCUAAUUAAAACAUGAGGAUCACCCAUGUAGGAUAUCCUACCGAAAUGGUAGGAGAAGGACAAGCAAUGA,23.5,18.7,–,–
AAUGUGUCAGGAUAUAGUAGACUCCUUGGAACGGUAGUCAGUUAGAAGGGACAUGAGGAUCACCCAUGUCGAGU,19.3,19.6,–,–
AAUUAACUCACAGGAUAUAGCAGAGGUCGAGUAAACUUACAGGCGACGAGGCUAGAAGGGUGACCACAUGAGGAUCACCCAUGU,–,–,733,131
AAUUAAUUAAUUAAUUCCUGCAUACAUGAGGAUCACCCAUGUAAGGAUAUCGUCAGGAAUACUGACGAGAAGGUACAUAGCAGG,15.7,21.6,–,–
AAUUAUAUACAGAAGGAGUUAUAUUGAGUAUUACUAGGAUAUGUUCACAUGAGGAUCACCCAUGUCAUAUUGGGAUUUAUUAUA,21.6,27.9,–,–
AAUUAUAUGUAGAAGGUACAGACUUAUGAGUAGUAAGGAUAUACAAAAUUAUUAAUUCUCAAGUUACAUGAGGAUCACCCAUGU,–,–,11.6,8.33
AAUUAUAUGUAGAAGGUACUAACAUAAGUGUUGUAAGGAUAUACCAAUUUAUUAGUUUUAAAGUUACAUGAGGAUCACCCAUGU,–,–,12.4,7.98
AAUUAUUGAUGAGGAUAUUGUGGUGAAACACGACAAGAAGGCAUUAUACACAUGAGGAUCACCCAUGUGAGCCUGAUGCAUAUA,16.6,22.2,–,–
AAUUAUUUACAGAAGGAGUAAGAUUAUGUAUUACUAGGAUAUGUUCACAUGAGGAUCACCCAUGUCAUUGUAGGUUUUAUAUGU,10.8,8.19,–,–
AAUUAUUUGUAGAAGGAAGGAGAUUUUGUAUUCUUAGGAUAUACUAUUACAUGAGGAUCACCCAUGUUUGAAGGGUUGCAAUGU,47.5,59.8,–,–
AAUUCACAUGAGGAUCACCCAUGUCAGGAUAUGGUGACGCGGGUUUCGGUGCGUGUUGCCAGAAGGGACAGCUA,79.2,119,–,–
AAUUCGUCAGGAUAUGCAUGUAAUUGUUACAUUUCUCCGUUGCAGAAGGGACAUGAGGAUCACCCAUGUAAGUC,29.7,28.7,–,–
AAUUGAAACGUAGGAUAUCGCAAAGAUCUAGAACGAGAAGGACGUACAUGAGGAUCACCCAUGUUAAAUGGUGAAGAUUAGAUG,768,916,–,–
AAUUGACACGUAGGAUAUCGCUCUAAUUAAACACGAGAAGGACGUACAUGAGGAUCACCCAUGUUAAAUGGUGUAGAUAAGUUG,172,479,–,–
AAUUGACACGUAGGAUAUCGCUCUUAAUUAACACGAGAAGGACGUACAUGAGGAUCACCCAUGUUAAAUGGUGUAGUUUAGUUG,45.5,123,–,–
AAUUGACAUGAGGAUCACCCAUGUCCACCAAACGGAGGAUAUUGGGCGGCAAAACGUUGUUAAGAAGGCCGAAAUU,–,–,34.1,88.3
AAUUGGAUGCAGAAGGCAUGGACGACUCGUCACAUUAACAUGAGGAUCACCCAUGUAAUAAGACAUGAGGAUAUGCAUCCUAAA,–,–,7.68,5.49
AAUUGGAUGCAGAAGGCAUGGACGACUCGUCACAUUAACAUGAGGAUCACCCAUGUGAAAACACAUGAGGAUAUGCAUCCUAAA,–,–,17.5,6.41
AAUUUACAGCUAGGAUAUACAUGAGGAUCACCCAUGUGACGAUCGGAUCUUAUGAUCGUGUCCGUGUAGAAGGAGCAAAUAAGA,8.15,10,–,–
ACAAAACAUGAGGAUCACCCAUGUGAGGAUAUGCGAAACAAACAAACAAACAAACAAAGCAGAAGGCACAACAA,22.7,37.1,–,–
ACAAGAUCAGGAUAUACAUGAGGAUCACCCAUGUAUUUCAAAAAGGGACUUUCUUUAUGUAGAAGGGAUCUUGU,50.8,67.2,–,–
ACAAUAAAGGGUCUGGUUCCAUACAUGAGGAUCACCCAUGUCAAGGAUAUAACGGACGGGCGCCGUUAGAAGGUGACGACUGCG,132,401,–,–
ACAGAGCUUGACAUGAGGAUCACCCAUGUUAGAUUGUUAUGUCAGGAUAUUGUCUAGCAACUAGACAAGAAGGGAUGCUCUGUG,–,–,364,56
ACAGGUUAAGGAUAUACAUGAGGAUCACCCAUGUCGAGUAUCUUGUCAUGCCGCCCAUGUAGAAGGUAACAUGG,13.5,17,–,–
ACAUAAAUUCGAGGAUAUCGGUGAUAUAAUUUACGAGAAGGCGAUAAAAGUUGUAAACUUAUAGACAUGAGGAUCACCCAUGUA,–,–,34.8,34
ACAUACAUUCGAGGAUAUCGGUGAUUAAUUUUACGAGAAGGCGAUAUAAGAUUUAAUAUUUUAGACAUGAGGAUCACCCAUGUA,–,–,27.6,22.7
ACAUAGUAAGGAUAUGCUGCUCGUCACUUGCGUGAUGAGUAGCAGAAGGUACAUGAGGAUCACCCAUGUAAAAA,25.3,19.1,–,–
ACAUGAGGAUCACCCAUGUACAUGGGUUUAAUUGUUUGUUACUAGGAUAUGUAUUUGAAUUUACAACAGAAGGAGUAUUAAUGU,985,414,–,–

Sequence,apparent Kd [1] [nM],apparent Kd [2] [nM],apparent Kd [3] [nM],apparent Kd [4] [nM]
ACAUGAGGAUCACCCAUGUAGAAUGAAGAAGGUACGUUAUUGAUAUGCAGGAAGUGUCGGUGUUGUAAGGAUAUUCUAAUAAUU,–,–,15.5,8.16
ACAUGAGGAUCACCCAUGUAGAAUGAAGAAGGUAGAUACUUGAGACUCACCCAUGUACAUAGGACUAAGGAUAUUCUAAUAAUU,–,–,14.1,10.7
ACAUGAGGAUCACCCAUGUAUUACAUGGUUAAGUUUAUUAACAGAAGGCGAAAAUACUUAUUGUUCGAGGAUAUGUAAUCAAUU,38,54.3,–,–
ACAUGAGGAUCACCCAUGUAUUUGUAGGAUAUACUCUAUUGUUUAUUACUCUAGUUAAAAUGUUUGUAGAAGGACAUUACAUGA,6.81,7.38,–,–
ACAUGAGGAUCACCCAUGUCUGCAUAGGAUAUUGAGGAUUAGGCAUAUUAUUAUGGAUUUGCCCACAAGAAGGAUGAAAUUGUU,–,–,20.1,13.4
ACAUGAGGAUCACCCAUGUGGACAUAGGAUAUUGGUGAUCAGGCGUGUUAUACAGGAUAGGUCUGCGAGAAGGGUGUACGUUGC,–,–,588,295
ACAUGAGGAUCACCCAUGUGGAGUGAAGAAGGUGGAUACUUAUGACUCUCCCAUGUACAUAGGACUGAGGAUAUUCUAAUAAUU,–,–,31.2,27.2
ACAUGAGGAUCACCCAUGUUAAAUUAGGAUAUAUGACUGCACAUGAGGUUCACCCAUGUUCUACCGUAGAAGGGAUAAAUAAUU,–,–,52.6,59.4
ACAUGAGGAUCACCCAUGUUACGAACAUGAGGAUCACCCAUGUAGGAUAUGCUACUCAAAGAGUAGCAGAAGGACAUGUGCCUU,1090,559,–,–
ACAUGAGGAUCACCCAUGUUAUCCGGGACUUCAAUUAUUUCUAGAAGGCUGUUUACUUGUUAGUCAGAGGAUAUAGAAUUAAAU,10.7,12.5,–,–
ACAUGAGGAUCACCCAUGUUCGUUGAAGAAGGUACGUAUGGCUGUGGCAGGAAUAUAGUUAUAUGUAAGGAUAUUCUCAUAAUU,–,–,13.1,7.11
ACAUGGAAUACAGGAUAUGUUAGUUUACAGUAGAUUGGUUAUUACUUAACUACAGAAGGGUAAUACAUGAGGAUCACCCAUGUA,–,–,18.4,11.8
ACAUGGUAGUAGAAGGGUAUUACUUUAGAUACAACCAUUUGUUUAGUUUAUACAGGAUAUGCUUACAUGAGGAUCACCCAUGUU,–,8.74,–,–
ACAUGUUUUACAGGAUAUGUUUUACAAUAAACAUUCAGUUAUUACGAUUAAACAGAAGGGUAUACAUGAGGAUCACCCAUGUAA,17.1,15,–,–
ACAUUAGAAGAGAAGGUUCAUACUAUUAUCAACAUACAUGAGGAUCACCCAUGUUGGUGAUUAAGAAAGGAUAUUUAUAACACU,23.1,20.6,–,–
ACCAACAGGGUUGGUACCGGCGCGCAGGAUAUGCUUGCCUACAUGAGGAUCACCCAUGUCUAAAUGCAGAAGGGUGAGCUGAGC,–,–,193,114
ACCAAGCUAGGAUAUGCUUGGGCUCAAAUAAAUAAACACAAACAUGAGGAUCACCCAUGUAGAAGGAGCUUGCU,12.4,15.5,–,–
ACCAAUGCAGGAUAUACAUGAGGAUCACCCAUGUAUAACCUACAUAGAUGAUCAUCAUGUAGAAGGGCAAUGGA,13.1,12.1,–,–
ACCACGUUAGCGAUAUGAUCGAGAGAUCAUGUCGCUAAUUUUAGAAGGACAUGAGGAUCACCCAUGUAGGAUAUGGGACGUGGA,–,–,14.7,7.88
ACCAGCGAUAUUUCGGUGAGUCAACCAGAAGGGACGAAGCCACAUGAGGAUCACCCAUGUCACUGUCAGGAUAUGGGAAGCGAC,–,–,364,29.5
ACCCAUGUCCAAGGAUAUGUACUCACAUGAGGAUCACCCAUGUAAAAGGGAGCAGAAGGUGGUACAUGUUAGAGAAUAAUAAAC,–,–,129,11.4
ACCGAAUGAACAUGAGGAUCACCCAUGUACAGGAAACUGAAUGAGGAUAUCCAUAGCAAAGCUAUGGAGAAGGCAUGGGUCGGU,–,–,363,110
ACCGGGUACACAGGAUAUCACGUCCUGACAUGAGGAUCACCCAUGUCGGUCUGAGAAGGGUGGUCCCGCAGCCGACUGUGAUGG,–,–,254,27.3
ACCGGGUGUCACGUAUUACCGACAUGAGGAUCACCCAUGUAGGAGGAUAUGCAGACCGAAAUAAAGCAGAAGGCCUACGUUCUC,10.6,46.6,–,–
ACCGUUGAAGCAGGAUAUUAUAGCGCCAGCGUAUAAGAAGGGCUUCAACAUGAGGAUCACCCAUGUUGGAGUACCUCAAAAGUG,5.53,23.7,–,–
ACCUAGACUAGGCCCACGGCAUCACAGGAUAUGCCGAUCACAUGAGGAUCACCCAUGUCAACUCCGCAGAAGGGUGAUAUCGUG,–,–,179,14.1
ACCUCACAUGAGGAUCACCCAUGUCAGGAUAUCUAAUGUAGUAGCGUUCCCGACGCUAAGAGAAGGGACAUUAA,15.9,22,–,–
